Only some compounds are listed: those with a hit (about 4.6% of all), similar ones and a draw of the others.
CHO parental Ca = counter-screen for OX1R antagonists: effect in parental CHO cells | parental CHO-K1, ATP-induced calcium, Fluo-8 fluorescence | inhibition, % at 5.6 µM | hit rate 0.63% among 330,000 | AID 463079;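 active = inhibition above that plate's mean sample inhibition plus 3 SD, cut at about 26% in these data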;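 note: 0% = ATP-challenged DMSO wells and 100% = DMSO wells without ATP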
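Assay system: parental CHO cells; Read-out basis: percent inhibition of ATP-evoked calcium rise, normalized to controls; Benchmarks: ATP and no-ATP DMSO wells; Compound dosing: single nominal dose of 5.6 µM per compound; Signal: Fluo-8 calcium dye fluorescence; Also added: ATP as calcium-mobilizing challenge; Repeats: singlicate.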
TAAR1 ag = agonists of human TAAR1; hit rate 0.99% among 360,000; CHO RD-HGA16 TAAR1, Fluo-8 calcium fluorescence; vehicle wells 0%, saturating PEA agonist 100%; Q96RJ0; AID 624467; activation, % at 3 µM;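 active = activation above the mean activation of all test compounds in the run plus 3 SD, cut at about 38% in these data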
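System: CHO RD-HGA16 cells carrying human TAAR1 plus Gα16; Incubation: 17-24 h seeding, 75 min 37 °C dye, 30 min RT; Measured by: Fluo-8 fluorescence, 5 s baseline then 140 s kinetic read; Control set: DMSO and PEA EC100; Replication: single well for each compound.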
OX1R antag-1 = antagonists of human orexin 1 receptor (OX1R). O43613. OX1R-expressing cells, FRET antagonist read-out. inhibition, % at 6.6 µM. hit rate 1.8% among 330,000; in the data active = inhibition mostly above about 38%, no sharp cut-off; inactive = mostly below about 40%;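 note: 0% = agonist challenge alone and 100% = reference antagonist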
Target sequence (O43613 whole entry, looked up): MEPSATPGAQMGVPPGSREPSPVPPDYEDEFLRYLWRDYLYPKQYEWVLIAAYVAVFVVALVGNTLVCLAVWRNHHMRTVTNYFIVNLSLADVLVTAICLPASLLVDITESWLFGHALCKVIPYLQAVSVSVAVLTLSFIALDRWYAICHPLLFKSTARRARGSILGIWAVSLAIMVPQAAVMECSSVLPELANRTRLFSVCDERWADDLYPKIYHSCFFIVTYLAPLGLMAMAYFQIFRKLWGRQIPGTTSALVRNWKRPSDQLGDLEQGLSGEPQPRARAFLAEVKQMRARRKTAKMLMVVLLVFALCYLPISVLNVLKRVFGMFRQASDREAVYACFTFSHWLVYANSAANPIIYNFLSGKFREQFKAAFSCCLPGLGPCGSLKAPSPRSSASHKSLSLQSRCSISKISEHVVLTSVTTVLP
TAAR1 antagonist = antagonists of human TAAR1; CHO RD-HGA16 TAAR1, Fluo-8 calcium fluorescence, antagonist; inhibition, % at 3 µM; hit rate 1.5% among 360,000; AID 624466;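 active = inhibition above a per-plate cutoff, the mean inhibition of test compounds on that plate plus 3 SD, cut at about 49% in these data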;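 note: 0% = DMSO plus EC80 beta-PEA response and 100% = DMSO alone without agonist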
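Test system: hTAAR1-expressing CHO RD-HGA16 cells, Gα16-coupled; Probe or stimulus: EC80 β-phenethylamine stimulus; Compound dosing: single nominal final test compound concentration of 3 µM; Timing: 140 s kinetic read after compound, 140 s after agonist; Signal: Fluo-8 calcium-sensitive fluorescence; Measure: % inhibition of agonist calcium response; Controls: DMSO and EC80 PEA controls.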
GPR7 antagonist = antagonists of human GPR7 (neuropeptides B/W receptor 1). P48145. GPR7-expressing cells, fluorescence antagonist assay. inhibition, % at 4.4 µM. hit rate 1.1% among 290,000. AID 1861; in the data active = inhibition above about 16%, passing the limit was not always enough;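 note: cells stimulated with the agonist NPW; 0% = agonist with vehicle and 100% = vehicle without agonist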
OX1R antag-2 = antagonists of human orexin 1 receptor. O43613. CHO/OX1R cells, Fluo-8 calcium fluorescence, orexin A. inhibition, % at 5 µM. hit rate 0.43% among 330,000. AID 434989;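 active = inhibition above its plate's threshold, mean inhibition of all tested compounds on the plate plus 3 SD, cut at about 37% in these data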;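 note: 0% = orexin A challenge wells and 100% = SB-334867-A antagonist wells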
Numbers without * were called inactive; . = not tested or not shown.

SMILES | CHO parental Ca | TAAR1 ag | OX1R antag-1 | TAAR1 antagonist | GPR7 antagonist | OX1R antag-2
O=c1[nH]cnc2ncc(-c3ccc(O)cc3)nc12 | -9 | 4 | 60* | -17 | . | 1
COc1ccc(N2CCN(C(=O)c3ccc(NS(=O)(=O)c4ccc(F)c(F)c4)cc3)CC2)cc1 | 40* | 5 | 15 | -5 | 9 | 14
CCn1c(=O)c(C(=O)NNC(=O)c2ccccc2Cl)c(O)c2ccccc21 | -8 | 54* | 34 | 15 | 6 | -27
O=C(Cc1cccs1)Nc1ccon1 | 6 | 10 | 3 | 6 | -2 | -6
CCOC(=O)c1c(NC(=O)CSc2nc3ccccc3s2)sc(C(C)=O)c1C | 36* | 4 | 33 | -10 | -4 | -11
CC(C)(C)C(=O)/C(C#N)=C/c1cccs1 | 1 | 5 | 1 | 14 | -2 | 2
CCN(Cc1ccccc1)S(=O)(=O)c1ccc(C(=O)N(CCCN(C)C)c2nc3ccc(F)cc3s2)cc1 | -7 | 41* | 4 | 40 | 1 | -15
O=C(NCc1ccc(F)cc1)OC1CC2CC1[C@H]1CCCCN1C2=O (stereo partly specified) | . | 2 | . | -10 | . | .
CCCc1nc2ccccc2c(C(=O)OCC(=O)Nc2cccc(S(=O)(=O)N3CCOCC3)c2)c1CC | 6 | 3 | 19 | 52* | -15 | -5
Cc1ccccc1Cn1nc(C)c(NC(=O)C2c3ccccc3Oc3ccccc32)c1C | -6 | 39* | 24 | 6 | -4 | -2
COc1cccc(C(c2nnnn2CCc2ccccc2)N2CCN(c3ccccc3)CC2)c1OC (stereo unspecified) | -3 | 15 | 34 | -21 | 14 | -26
Cc1ccccc1NC(=O)Cc1nc(COC(=O)COc2ccccc2C(C)C)cs1 | -26 | 2 | -4 | 55* | . | 28
O=C(COC(=O)c1cnc(Cl)c(Cl)c1)NCc1cccs1 | -13 | 2 | 16 | -13 | 7 | -9
COc1cccc(/C=C2\CC(C)Cc3c2nc2ccccc2c3C(=O)O)c1OC (stereo unspecified) | -6 | 0 | 75* | -9 | -2 | -20
Cc1c(CN2CCC(n3nccc3NC(=O)C3CCOC3)CC2)[nH]c2ccccc12 (stereo unspecified) | . | 3 | . | -14 | -10 | .
CC(C)c1cc(=O)oc2c3c4c(cc12)CCCN4CCC3 | -21 | 1 | 37 | 14 | 6 | -19
Cc1ccc2nc(N/N=C/c3ccccc3F)nc(-c3ccccc3)c2c1 | -22 | 3 | 51* | 13 | -4 | -22
CSc1ncc(CN2CCN(CCC(C)C)C(CCO)C2)cn1 (stereo unspecified) | -3 | 0 | 11 | -8 | -2 | -16
COc1ccccc1CNC(=O)CSCc1cnn(-c2ccccc2)c1-n1cccc1 | -17 | 4 | 15 | 2 | -7 | -21
Cc1ccc(C)c(S(=O)(=O)N2CCN(C(=O)C3CCN(c4ncnc5sc(C)c(C)c45)CC3)CC2)c1 | -3 | 5 | -1 | 59* | . | 17
Cc1ccc(NC(=S)N2CCCC(CO)C2)c(C)c1 (stereo unspecified) | -3 | 2 | -1 | -17 | -18 | -2
Clc1ccc(OCCN2CCN(c3ncnc4sccc34)CC2)cc1 | 11 | 13 | 49* | 17 | 20* | 5
N#C/C(=N\Nc1ccc(S(=O)(=O)N2CCCCCC2)cc1)C(N)=S | -5 | 6 | 49* | -3 | -14 | -11
COc1cc(NC(=O)c2cc3ccccc3o2)c(OC)cc1Br | -21 | 9 | 25 | 2 | 0 | -15
O=C(Nc1cccc(-c2nc3cccnc3s2)c1)c1ccco1 | -15 | 11 | 64* | 34 | -18 | 6
SMILES | CHO parental Ca | TAAR1 ag | OX1R antag-1 | TAAR1 antagonist | GPR7 antagonist | OX1R antag-2
Cc1ccc(NC(=O)COC(=O)C2=COCCO2)c([N+](=O)[O-])c1 | 1 | 4 | 17 | -26 | 1 | -10
CCN(C(=O)Cn1c(=O)n(Cc2ccccc2)c(=O)c2ccccc21)c1cccc(C)c1 | -23 | 16 | 19 | 21 | 1 | -28
Cc1ccc(OCC(=O)Nc2ccc([N+](=O)[O-])cn2)cc1C | 42* | -5 | 18 | 4 | -2 | -8
COc1ccc2nc(NC(=O)c3ccc(-c4cccc([N+](=O)[O-])c4)o3)sc2c1 | -9 | . | 8 | . | -7 | -17
N#C/C(=C/c1ccc(N2CCOCC2)o1)C(=O)Nc1ccccc1 | . | 56* | . | 34 | 11 | .
Cc1ccc(/C=C2\SC(=S)N(CCC(=O)NNS(=O)(=O)c3ccc(C)cc3)C2=O)cc1 | -11 | 2 | 11 | 2 | 21* | -11
N#Cc1ccc(OCC(=O)NNC(=O)C2CCCCC2)cc1 | 10 | 0 | -2 | 10 | . | -4
CCOc1ccccc1N1CCN(C(=O)CSc2ccc3c(c2)OCCO3)CC1 | -27 | 15 | 2 | 51* | . | -12
CSCCC(NC(=O)c1ccccc1Cl)C(=O)NCC(c1cccs1)N(C)C (stereo unspecified) | . | 1 | . | -3 | . | .
Cc1ccc(S(=O)(=O)Nc2ccccc2-c2ccccc2NS(=O)(=O)c2ccc(C)cc2)cc1 | -5 | 0 | 59 | 49* | 21 | -10
COc1ccccc1N1CCN(C(=O)c2oc3ccccc3c2C)CC1 | . | 1 | . | 2 | . | .
COc1cc([N+](=O)[O-])ccc1NC(=O)Nc1ccc2c(c1)OCCO2 | 8 | 10 | 13 | 10 | -1 | -17
Nc1nc2c(ncn2[C@@H]2O[C@H](CNC(=O)[C@H](N)C3CCCCC3)[C@@H](O)[C@H]2O)c(=O)[nH]1 | . | -1 | . | 11 | . | .
O=C(NCCc1ccccc1F)C1CC(=O)N(c2cccc(C(F)(F)F)c2)C1 (stereo unspecified) | . | 6 | . | -14 | . | .
COc1ccc(OCCn2c(=N)n(CCO)c3ccccc32)cc1 | -15 | 0 | 11 | 8 | -1 | -8
O=C(Cc1ccccc1)Nc1cccc(-c2nc3ncccc3o2)c1 | -18 | 15 | 16 | 24 | -9 | -16
Cc1ccc(C)c2[nH]c(=O)c(CN(CCN3CCCC3)C(=O)Nc3ccc(F)cc3)cc12 | -25 | 3 | 28 | 3 | -5 | -18
OCC1(CCc2ccccc2)CCN(Cc2cc(Cl)ccc2O)CC1 | -1 | 17 | 20 | -5 | 8 | -8
O=C(Nc1ccc(S(=O)(=O)N2CCOCC2)cc1)c1ccc([N+](=O)[O-])o1 | -6 | 6 | 63 | -20 | 6 | 4
O=C1CCCC/C=C\C[C@H](CC(=O)N(CCO)Cc2ccccc2)C(=O)NC[C@H](c2ccccc2)O1 | -6 | 4 | 9 | -5 | . | -13

Source: PubChem
